Assay [1] has as its target T1, Prostaglandin G/H synthase 1 (Ovis aries) (UniProt P05979).
T1 sequence (whole entry): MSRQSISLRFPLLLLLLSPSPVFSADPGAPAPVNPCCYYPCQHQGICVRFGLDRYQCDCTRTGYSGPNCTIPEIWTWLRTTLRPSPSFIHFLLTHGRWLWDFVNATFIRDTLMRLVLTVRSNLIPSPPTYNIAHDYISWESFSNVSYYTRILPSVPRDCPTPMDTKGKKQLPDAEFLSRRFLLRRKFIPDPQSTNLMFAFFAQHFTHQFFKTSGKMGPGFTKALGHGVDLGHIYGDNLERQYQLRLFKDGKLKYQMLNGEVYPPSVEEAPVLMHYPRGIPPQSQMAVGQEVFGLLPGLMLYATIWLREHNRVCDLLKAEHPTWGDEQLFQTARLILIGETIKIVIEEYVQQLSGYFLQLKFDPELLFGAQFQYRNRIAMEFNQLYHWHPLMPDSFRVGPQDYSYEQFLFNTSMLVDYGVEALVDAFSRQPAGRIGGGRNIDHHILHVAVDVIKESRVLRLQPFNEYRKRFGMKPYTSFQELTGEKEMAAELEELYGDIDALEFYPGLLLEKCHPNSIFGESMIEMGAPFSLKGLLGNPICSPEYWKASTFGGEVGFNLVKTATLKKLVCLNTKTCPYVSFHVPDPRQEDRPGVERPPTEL
Put plainly: Inhibition of ovine COX-1 assessed as residual activity at 10 uM using arachidonic acid as substrate preincubated for 5 mins followed by substrate addition and measured after 5 mins by RP-HPLC method relative to control. The method in brief:
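Ovine COX-1 (50 U/mL) or human recombinant COX-2 (20 U/mL) in 100 mM Tris pH 8 with 5 mM glutathione, 100 µM EDTA and 5 µM hemoglobin. Pre-incubated with compound or 0.1% DMSO for 5 min at room temperature, then 1 min at 37 °C. Started with AA (5 µM for COX-1, 2 µM for COX-2), run 5 min at 37 °C. 12-HHT measured by RP-HPLC.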

The test system of assay [2] is Mus musculus. Put plainly: Effect on IL-6 level in zymosan-induced CD-1 mouse peritonitis model in peritoneal exudate at 10 mg/kg, ip treated with compound for 30 mins after 4 to 24 hrs zymosan stimulation by ELISA. Type of assay: functional, organism-based. In outline:
(§1)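 Male CD-1 mice (10–14 wk, 25–30 g), n = 6/group. Zymosan A (500 mg/kg in PBS, boiled) given i.p.; test compound (0.1–10 mg/kg in DMSO/saline 1:3) i.p. 30 min later. Exudates collected by 2 mL PBS lavage at 4 or 24 h. Cells spun at 4 °C and cytokines in supernatant measured by sandwich ELISA at 450 nm. Values normalized to exudate levels, mean ± S.D.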

For assay [3], the system named is Mus musculus. Put plainly: Antiinflammatory activity in zymosan-induced CD-1 mouse peritonitis model assessed as reduction in zymosan-induced IL-1beta level in peritoneal exudate at 10 mg/kg, ip treated with compound for 30 mins after 24 hrs zymosan stimulation by ELISA. The assay is classed as functional, organism-based. The method in brief:
as §1

Assay [4] relates to Mus musculus. The assay can be described thus: Antiinflammatory activity in zymosan-induced CD-1 mouse peritonitis model assessed as reduction in zymosan-induced TNF-alpha level in peritoneal exudate at 10 mg/kg, ip treated with compound for 30 mins after 4 hrs zymosan stimulation by ELISA. The assay is classed as functional, organism-based. The method in brief: as §1
The test system of assay [5] is Mus musculus. Put plainly: Antiinflammatory activity in zymosan-induced CD-1 mouse peritonitis model assessed as reduction in zymosan-induced TNF-alpha level in peritoneal exudate at 10 mg/kg, ip treated with compound for 30 mins after 24 hrs zymosan stimulation by ELISA. The assay is classed as functional, organism-based. In outline: as §1
The test system of assay [6] is Mus musculus. Put plainly: Antiinflammatory activity in zymosan-induced CD-1 mouse peritonitis model assessed as reduction in zymosan-induced IL-1beta level in peritoneal exudate at 10 mg/kg, ip treated with compound for 30 mins after 4 hrs zymosan stimulation by ELISA. The assay is classed as functional, organism-based. The method in brief:
as §1

The next assay deals with T2, Prostaglandin E synthase (Homo sapiens, UniProt O14684).
T2 sequence (O14684 whole entry): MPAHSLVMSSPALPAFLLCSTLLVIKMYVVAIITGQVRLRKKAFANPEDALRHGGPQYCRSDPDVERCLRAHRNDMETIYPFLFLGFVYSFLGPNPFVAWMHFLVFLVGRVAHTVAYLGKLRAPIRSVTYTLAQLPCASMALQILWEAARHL
The assay can be described thus: Inhibition of mPGES-1 obtained from IL-beta stimulated human A549 cells microsomes assessed as residual activity by measuring conversion of PGH2 to PGE2 by cell-free RP-HPLC method. Further details: species or system Microsome. The method in brief:
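Microsomes from A549 cells stimulated with IL-1β (1 ng/ml) for 48 h. Diluted in 0.1 M potassium phosphate pH 7.4 with 2.5 mM glutathione. Pre-incubated 15 min on ice with compound (single 10 µM, or 0.03–10 µM for the curve) or 1% DMSO. 20 µM PGH2 added for 1 min; stopped with FeCl3/citric acid containing 11β-PGE2 standard. PGE2 measured by SPE and RP-HPLC. n = 3.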

In assay [7] the test system is Mus musculus. Put plainly: Antiinflammatory activity in zymosan-induced CD-1 mouse peritonitis model assessed as reduction in zymosan-induced neutrophil recruitment at 1 mg/kg, ip treated with compound for 30 mins after 4 hrs zymosan stimulation by ELISA. Type of assay: functional, organism-based. In outline: (§2)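 Male CD-1 mice (10–14 wk, 25–30 g), n = 6/group, injected i.p. with boiled zymosan A (500 mg/kg in PBS). Compound (0.1–10 mg/kg, DMSO/saline 1:3) given i.p. 30 min afterwards. Peritoneal lavage with 2 mL PBS at 4 or 24 h. Total leukocytes counted by automated counter with trypan blue, normalized to exudate. Mean ± S.D.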

Assay [8] deals with Mus musculus. The assay can be described thus: Antiinflammatory activity in zymosan-induced CD-1 mouse peritonitis model assessed as reduction in zymosan-induced neutrophil recruitment at 10 mg/kg, ip treated with compound for 30 mins after 4 hrs zymosan stimulation by ELISA. Type of assay: functional, organism-based. In outline:
as §2

Assay [9] concerns Mus musculus. Put plainly: Effect on IL-10 level in zymosan-induced CD-1 mouse peritonitis model in peritoneal exudate at 10 mg/kg, ip treated with compound for 30 mins after 4 to 24 hrs zymosan stimulation by ELISA. Type of assay: functional, organism-based. In outline: as §1

Molecules are shown by their SMILES. The source made the active and inactive calls. The rule behind the calls is not given here.

For `Oc1cccc(CCc2nc(-c3ccc(-c4ccsc4)cc3)no2)c1`, the Activity in assay [1] came to 47.7%.
`Oc1c(F)c(F)cc(-c2nc(-c3ccc(-c4ccsc4)cc3)no2)c1F`: the result with Mus musculus [2] and in the assay with Mus musculus [9] was inactive. Besides, the result with Mus musculus [3], in the assay with Mus musculus [4], with Mus musculus [5], in the assay with Mus musculus [6], in the assay on Mus musculus [7] and in the assay with Mus musculus [8] was Active. The half-inhibitory concentration (IC50) at Prostaglandin E synthase came to 3.6 µM.

These data come from ChEMBL document CHEMBL4840316, “Structure-based screening for the discovery of 1,2,4-oxadiazoles as promising hits for the development of new anti-inflammatory agents interfering with eicosanoid biosynthesis pathways” (Eur J Med Chem, 2021).
